# Screening results from PubChem.
# Rad51 HR inh = Rad51 (human) homologous recombination inhibition | Q06609 | hRad51 DNA strand exchange, fluorescence dequenching | inhibition, % at 10 µM | hit rate 0.085% among 200,000 | AID 1385;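 active means inhibition above 40% at the single screening dose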;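 further: 0% = DMSO control wells and 100% = blanks with heterologous ssDNA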
# Target sequence (Q06609 whole entry, looked up): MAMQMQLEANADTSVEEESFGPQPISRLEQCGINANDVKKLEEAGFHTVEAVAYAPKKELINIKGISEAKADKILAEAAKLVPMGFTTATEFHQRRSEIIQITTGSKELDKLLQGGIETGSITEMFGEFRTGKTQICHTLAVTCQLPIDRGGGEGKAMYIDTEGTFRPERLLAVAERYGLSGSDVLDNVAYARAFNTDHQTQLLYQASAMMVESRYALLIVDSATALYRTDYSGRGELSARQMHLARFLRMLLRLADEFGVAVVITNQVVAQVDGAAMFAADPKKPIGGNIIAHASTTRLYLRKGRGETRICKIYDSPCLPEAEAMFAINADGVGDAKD
#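 Assay system: Human Rad51 nucleoprotein filaments preassembled on unlabelled ssDNA | Reagent: Donor/quencher-labelled 47-bp dsDNA substrate | Doses: One concentration, 10 µM final | Times: 37 °C 15-min filament assembly, 30-min compound preincubation, 15-min exchange | Technique: Fluorescein emission 520 nm, excitation 485 nm | Benchmarks: Plate control and blank wells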
# SKKanGAS inh = blocks kanamycin growth of S. pyogenes SKKanGAS strain; BacTiter-Glo, 6 h; inhibition, % at 7.5 µM; hit rate 1.3% among 300,000; AID 1662;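 active means mean replicate score, as percent of positive control median, at least 50; inconclusive means mean below 50 but one replicate at or above 50; inactive means mean and every replicate below 50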;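 further: strain carries kanamycin resistance gene driven by streptokinase promoter and grows in 40 µg/ml kanamycin; loss of luminescence reflects streptokinase promoter inhibition or plain growth inhibition; 0% = median of DMSO wells and 100% = positive control at its reference dose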
# Cl transport mod = modulators of human KCC2 chloride dependent transport | Q9H2X9 | KCC2 cells, thallium flux FluoZin-2 fluorescence | B-score of Tl+ flux slope (higher = more flux/activation; lower = inhibition) at 10 µM | hit rate 2.2% among 190,000;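 active means thallium flux slope and its plate-corrected score both differing from the plate sample mean at a set confidence after two filtering rounds, in either direction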;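 further: slope of fluorescence scaled to starting intensity during 10 to 20 s after thallium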
# WT yeast gro inh = growth inhibition of WT yeast, mitochondrial fusion screen; hit rate 2.1% among 190,000; inhibition, % at 10 µM; mitochondrial fusion phenotypic screen, WT strain; in the data active means inhibition above about 58%; tested in S. cerevisiae
# Insulin prom up = MIN6 insulin promoter up-regulation. MIN6 insulin promoter-GFP reporter, high-content imaging; hits give high values. z-score at 5 µM. hit rate 0.3% among 190,000;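 active means z-score above 3 at 5 µM with at least 500 cells counted in the well; inconclusive means wells under 500 cells, flagged as cytotoxic or low count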
# Autophagy HCS = autophagy modulation, high-content screen | MEF GFP-LC3 puncta imaging; test concentration mostly 10 µM | calls only at 10 µM (by protocol) | hit rate 0.98% among 190,000 | AID 463193;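 active means percentage of spot-positive cells more than 3 SD above its plate mean, without a fluorescence outlier flag or 80% toxicity; inconclusive means no clear call, values can overlap the other calls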;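 further: spot-positive cell cutoff set from DMSO-treated cells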
# An asterisk follows results filed as active; i = inactive; ? = inconclusive; nt = no result shown; + = active, no number. Rows were chosen to be rich in hits. Some 4.2% of all compounds tested hit in one or more screens of this group.
SMILES,Rad51 HR inh,SKKanGAS inh,Cl transport mod,WT yeast gro inh,Insulin prom up,Autophagy HCS
CC(OC(=O)Cc1n[nH]c(=O)c2ccccc12)C(=O)Nc1cccc([N+](=O)[O-])c1 (centres undefined),0,-6,-0.39,-12,0.19,i
COc1ccc(N(CC(=O)Nc2c(C)n(C)n(-c3ccccc3)c2=O)S(=O)(=O)c2ccc(C)cc2)cc1OC,nt,-4,nt,nt,nt,nt
CCOc1ccc2[nH]c3c(N4CCN(c5ccccn5)CC4)ncnc3c2c1,-8,3,-0.087,43,nt,+
O=C(N/N=C/C=C/c1ccccc1[N+](=O)[O-])c1cccs1,-10,6,-1.3,-4,-0.34,i
O=S(=O)(NCC1(N2CCOCC2)CCCCC1)c1ccc(Cl)cc1C(F)(F)F,nt,2,nt,nt,nt,nt
COc1ccc(/C=C2\N=C(c3ccccc3)NNC2=O)cc1,2,-3,-0.33,nt,-0.05,nt
CCC(Sc1nc2cc3c(cc2c(=O)n1Cc1ccco1)OCO3)C(=O)Nc1ccccc1OC (centres undefined),0,13,0.95,-15,-0.17,+
Cc1ccc(Cn2c(C(CO)Nc3nc(-c4ccc(F)cc4)cs3)nc3ccccc32)cc1 (centres undefined),0,80*,nt,nt,nt,nt
COc1ccc(C(=O)CC(=O)C(=O)Nc2ccc(C)c(Cl)c2)cc1,nt,18,nt,nt,nt,nt
O=C(Nc1nnc(SCc2cccnc2)s1)C1CC(=O)N(c2ccccc2)C1 (centres undefined),nt,0,nt,nt,nt,nt
Clc1ccc(-c2n[nH]c3c2CCC3)cc1Cl,-6,88*,0.029,71,-0.02,i
CC(C)Cn1c(N)c(C(=O)COC(=O)c2cc(C(F)(F)F)nc3c(C(F)(F)F)cccc23)c(=O)n(C)c1=O,nt,23,0.74,61*,-0.37,i
O=C(CCc1ccccc1)NNC(=S)NC(=O)c1ccc(Cl)cc1,nt,61*,68*,65*,-0.43,i
C=CCc1c(C)[nH]c2c(OC)cccc2c1=S,-45,1,-0.95,67*,-1,i
Cc1ccc(C(=O)Oc2ccccc2N2C(=O)C3C4CCC(C4)C3C2=O)cc1 (centres undefined),4,-1,-0.087,-21,0.14,i
CC(Nc1ccc(Cl)cc1)c1cc(Cl)ccc1O (centres undefined),-3,2,-0.0031,74*,nt,i
Cc1ccc(NC(=S)N/N=C/c2c(Cl)cccc2Cl)c(C)c1,8,20,53*,50,-1,i
CCN1CCN(c2ncc(C(=O)Nc3cc(Cl)ccc3OC)c3ccccc23)CC1,nt,2,-0.22,13,-0.08,+
COc1ccc(-c2n[nH]c(C)c2-c2ccc(Cl)cc2)c(O)c1,0,68*,0.34,49,0.1,i
O=C(Oc1cccc([N+](=O)[O-])c1)N1CCCCC1,-9,3,-0.051,1,-0.66,i
COC(=O)C1=C(C)NC2=C(C(=O)CC(C)(C)C2)C1c1cn(Cc2ccc(Br)cc2)nc1-c1ccccc1 (centres undefined),-3,22,0.082,70*,0.07,i
Cn1c(C(=O)N2CCN(c3ccc([N+](=O)[O-])cc3)CC2)cc2c(=O)[nH]c3ccccc3c21,10,75*,-1.9,-18,-2.7,i
CCOc1ccc(/C=C2/Sc3ccc(C(=O)N4CCOCC4)cc3N(C)C2=O)cc1OC,nt,68*,nt,nt,nt,nt
O=C(c1ccc(C(F)(F)F)cc1)C1CCCN(C(=O)CN2C(=O)CSC2=O)C1 (centres undefined),nt,3,2.6,6,0.31,i
Cc1ccc(C2CC(c3cccs3)=NN2S(=O)(=O)c2ccc(C)cc2)cc1 (centres undefined),-5,8,0.11,61*,-0.99,i
SMILES,Rad51 HR inh,SKKanGAS inh,Cl transport mod,WT yeast gro inh,Insulin prom up,Autophagy HCS
O=C(N/N=C/C1C(c2ccccc2)C1(Cl)Cl)c1cccc(Cl)c1 (centres undefined),-5,8,-0.17,44,0.04,i
COc1ccc(OC)c(C2=NOC(C(=O)NCC3CCCO3)C2)c1 (centres undefined),-4,6,-0.0044,nt,3.7*,i
Nc1nccnc1C(=O)OCC(=O)NCCc1ccc(S(N)(=O)=O)cc1,nt,-1,nt,nt,nt,nt
CCCC(=O)NC(c1ccco1)c1cc(Cl)c2cccnc2c1O (centres undefined),-9,71*,-0.38,-6,0.19,i
S=c1nc(-c2ccc(Br)cc2)oc2c1CCCC2,nt,8,83*,3,nt,i
COc1ccc(-c2csc(NC(CO)c3nc4ccccc4n3Cc3ccc(C)cc3)n2)cc1 (centres undefined),0,31,nt,nt,nt,nt
O=C(CN1CCN(c2ccccc2)CC1)Nc1ccc(Oc2ccccc2)cc1,-3,6,nt,60*,nt,i
Cc1nc(Nc2cccc(C(F)(F)F)c2)nc2c1C(=O)CC(C)C2 (centres undefined),0,0,0.22,-17,-0.06,+
Cc1nn(C)c(C)c1/C=C/C(=O)c1ccc(Cl)cc1Cl,2,0,-0.98,17,-0.85,i
CN1CCc2c(sc3c2C(=O)NC(c2cn(Cc4ccccc4)c4ccccc24)N3)C1 (centres undefined),-37,17,0.38,-6,-2.1,+
Cn1c(NCc2ccccc2)nc2c1c(=O)n(Cc1ccc(Br)cc1)c(=O)n2C,-2,47,nt,46,-1.3,i
Cc1cccc(C2c3[nH]c4ccccc4c3CCN2C(=O)c2noc3c2CCCC3)n1 (centres undefined),-16,7,0.18,60*,-0.86,i
CCOc1ccccc1N1CCN(C(=O)Nc2ccc(Cl)c(Cl)c2)CC1,nt,15,nt,68*,0.77,i
CCOC(=O)N1CCN(c2nc(N(c3ccccc3)c3ccccc3)nc(-n3ccnc3)n2)CC1,nt,43,0.36,nt,-0.18,nt
CCN(C(=O)Cn1nc(C)c([N+](=O)[O-])c1C)C1CCS(=O)(=O)C1 (centres undefined),nt,0,nt,nt,nt,nt
CC1CCCC(NCC(O)COC(c2ccc(F)cc2)c2ccc(F)cc2)C1C (centres undefined),-2,1,nt,57,-1.9,+
O=C(CSc1nc2ccccc2[nH]1)Nc1nc(-c2cccc(Br)c2)cs1,-8,80*,0.68,88*,-0.16,i
COc1ccc(O)c(-c2cn[nH]c2-c2cccs2)c1,1,-2,0.91,7,0.16,i
COc1ccc(-c2csc3ncnc(Cl)c23)cc1,-1,4,-0.25,-11,0,i
Cc1ccc2c(c1)N(CC(=O)N1CCCC1)C(=O)c1cccnc1O2,nt,-5,nt,nt,nt,nt
CCCCc1nc2c(C)c(N)cnc2n1Cc1cccc([N+](=O)[O-])c1,nt,12,nt,nt,nt,nt
CCOc1ccc(N(CC(=O)N2CCOCC2)S(=O)(=O)c2ccc(Cl)cc2)cc1,nt,0,nt,nt,nt,nt
O=C(COc1ccccc1)N1CCN=C1c1ccccc1,2,0,-0.023,-25,3.1*,i
Clc1cccc2c1Sc1ccccc1CC2N1CCNCC1 (centres undefined),15,-3,2,84,-1.7,i
Clc1ccc(OCCn2cnc3ccccc32)c(Cl)c1,-2,-4,nt,68*,nt,i
